# Env fusion inh – blocks HIV Env-driven cell-cell fusion | 360,000 compounds, 1.1% hits | inhibition, % at 12.3 µM | HeLa-JRFL Env/CEM21 cell fusion, luciferase | AID 651610;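 active = mean replicate inhibition score of at least 50 and every replicate individually at or above 50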;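 note: 0% = plate neutral controls and 100% = maraviroc near 300 nM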
# INS-1E GSIS act – GLuc luminescence reporter in INS-1E cells, primary screen for activators of glucose-dependent secretion of insulin; INS-1E GLuc reporter insulin secretion, 2-3 h; activation, % at 16.6 µM; 370,000 compounds, 0.61% hits; AID 743287;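 active = lowest replicate activation of at least 40%, so every replicate reaches that level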;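 note: 0% = median of neutral control wells and 100% = median of IBMX positive control wells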
# dFosB activator – mouse delta FosB homodimer activation | 340,000 compounds, 0.99% hits | P13346 | AID 493131 | activation, % at 25 µM | purified delta FosB, TAMRA-CDK5 oligo fluorescence polarization; percent of positive-control signal above neutral wells;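 active = mean activation above about 17%, with every replicate also reaching it, limit read from the data, passing the limit was not always enough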
# Cneo AK release – Cryptococcus neoformans lysis via adenylate kinase release. lysis activity, % at 15 µM. 360,000 compounds, 0.2% hits. C. neoformans lysis, adenylate kinase release luminescence, 4 h; normalised: neutral wells 0, clomiphene wells 100. AID 651654;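 active = mean lysis activity across replicates of at least 80%, whatever share of replicates individually reach that level; inactive = mean lysis activity below 80%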
#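 read-out = cell lysis signal | test system = log-phase Cryptococcus neoformans yeast cells | input = cells at 5 × 10^6 per mL | medium = fresh YPD growth medium | signal = luminescent adenylate kinase detection reagent | timing = 4 h at 37 °C static, read 1 h later | dosing = single dose | controls = Clomiphene as positive lysis control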
# CDK5 p35 inh – inhibitors of human CDK5/p35 kinase | 330,000 compounds, 0.01% hits | inhibition, % at 10 µM | Q00535+Q15078 | Recombinant CDK5/p35, ADP-Glo luminescence, 60 min;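 active = highest replicate inhibition of at least 50% and at least 75% of replicates reaching 50%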;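 note: plate controls were DMSO neutral control for no effect and GW8510 at 10 µM for full effect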
# Target sequence (Q00535 whole entry, looked up): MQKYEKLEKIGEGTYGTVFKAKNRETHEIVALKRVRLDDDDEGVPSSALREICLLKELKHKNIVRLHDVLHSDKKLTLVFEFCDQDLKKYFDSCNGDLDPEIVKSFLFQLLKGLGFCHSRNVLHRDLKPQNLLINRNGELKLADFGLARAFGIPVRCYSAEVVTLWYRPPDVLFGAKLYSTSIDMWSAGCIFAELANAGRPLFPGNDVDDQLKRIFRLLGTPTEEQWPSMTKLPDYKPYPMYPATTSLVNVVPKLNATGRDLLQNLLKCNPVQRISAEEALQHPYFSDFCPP
# Target sequence (Q15078 whole entry, looked up): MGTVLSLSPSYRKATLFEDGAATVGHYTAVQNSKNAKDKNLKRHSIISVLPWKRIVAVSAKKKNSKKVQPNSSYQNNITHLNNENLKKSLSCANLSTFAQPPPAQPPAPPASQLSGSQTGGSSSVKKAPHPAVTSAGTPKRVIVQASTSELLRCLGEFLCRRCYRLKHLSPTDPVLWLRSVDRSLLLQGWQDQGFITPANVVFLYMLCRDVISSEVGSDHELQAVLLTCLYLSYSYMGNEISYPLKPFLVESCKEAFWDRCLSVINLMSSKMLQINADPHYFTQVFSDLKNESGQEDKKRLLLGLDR
# PAX8 reporter – inhibitors of PAX8 transcriptional activity in RMG-I cells; inhibition, % at 12.6 µM; 360,000 compounds, 1.2% hits; RMG-I TPO-luciferase reporter, SteadyGlo, 24 h;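 active = mean replicate inhibition at least 60% with every replicate also reaching 60%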;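 note: luciferase light reporting Pax8 driven TPO promoter activity; plate controls were median of neutral control wells for no effect and mitoxantrone controls for full effect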
# Starred values were filed as active, the others as inactive; ? = inconclusive; . = not tested or not shown; [ ] = remark or other dose. Most compounds without a hit are left out; they make up all but 2.9% or so of the library.
SMILES,Env fusion inh,INS-1E GSIS act,dFosB activator,Cneo AK release,CDK5 p35 inh,PAX8 reporter
CN(CCO)c1nc(N)c(C#N)c(CC#N)c1C#N,-5.2,24.1,2.6,2.8,1.3,-1.0
Cc1cccc(CN2C(=O)CSc3ccc(C(=O)NC4CC4)cc32)c1,-2.1,190.5*,-6.5,0.2,0.0,5.1
CCOc1ccccc1OCCC(=O)NNC(=O)Cn1nc(C)cc1C,-15.2,52.7*,3.4,0.3,0.1,-16.9
FC(F)(F)c1cc(CCN2CCNC[C@@H]2Cc2ccccc2)cc(C(F)(F)F)c1,-23.3,191.1*,-26.4,-3.7,1.5,-10.0
O=S(=O)(N[C@H]1CC[C@@H](CCn2cc(-c3ccccn3)nn2)O[C@H]1CO)c1cccc(Cl)c1,3.1[16.7 µM],3.6,.,51.6,.,13.3
CCS(=O)(=O)c1ncc(Cl)c(C(=O)Nc2ccc(S(=O)(=O)N(C)c3ccccc3)cc2)n1,?,24.8,-3.5,-0.9,-1.9,110.2*
O=C(C[C@H]1C=C[C@H](NC(=O)C2CC2)[C@@H](CO)O1)NC1CCC1,16.3[16.7 µM],-3.6,.,6.6,.,-2.7
CCCOc1ccc2c(c1)C(=NN=C(N)N)c1cc(OCCC)ccc1-2,-21.3,124.0,34.6*,2.1,1.9,12.8
C[C@@H]1CN([C@@H](C)CO)C(=O)Cc2cc(NC(=O)CCCCCC(=O)Nc3ccccc3N)ccc2O[C@@H]1CN(C)S(=O)(=O)c1ccccc1,7.4[16.7 µM],10.8,.,1.2,.,10.2
C[C@@H]1CCCCO[C@H](CN(C)C(=O)Nc2ccc(C(F)(F)F)cc2)[C@@H](C)CN([C@H](C)CO)C(=O)c2cc(NS(=O)(=O)c3ccc(F)cc3)ccc2O1,-38.0[16.7 µM],16.9,.,3.9,.,-4.2
COc1ccc2c3c([nH]c2c1)[C@@H](CO)N(C(=O)CC1CC1)CC31CCN(C(=O)c2ccccc2)CC1,.,12.3,.,.,.,.
Cn1c(C=O)c(-c2ccc3cc[nH]c3c2)c2ccccc21,-2.9,24.5,-10.4,17.6,1.8,-1.9
CN(C)CC(=O)N1CCCCN2[C@H](C1)[C@@H](c1ccc(/C=C/c3ccccc3)cc1)[C@@H]2CO,.,29.8,.,5.3,.,52.4
COc1ccccc1-c1nnc(Sc2nc([N+](=O)[O-])nn2C)o1,126.3*,18.0,2.7,.,-0.4,.
CC(C)CC#Cc1ccc([C@@H]2[C@H]3CN(C(=O)c4ccccn4)CC(=O)N3[C@H]2CO)cc1,.,9.2,.,.,.,.
COCC(=O)N(C)C[C@@H]1Oc2cc(C#C[C@@H](C)O)ccc2S(=O)(=O)N([C@@H](C)CO)C[C@H]1C,8.7[16.7 µM],4.7,.,-22.4,.,.
COc1cccc(CN(Cc2ccco2)S(=O)(=O)c2ccc(S(=O)(=O)NCc3ccccc3)cc2)c1OC,?,-2.5,-2.1,0.3,-1.3,.
O=C(Nc1cccc(Cl)c1)c1cnn2cccnc12,-161.7,58.3*,-13.0,-10.2,-3.3,.
CCNc1nc(NCC)nc(OCC(=O)O)n1,9.5,17.1,5.7,.,0.9,-14.8
O=C(C[C@@H]1C[C@@H]2c3cc(NC(=O)Nc4ccccc4)ccc3O[C@@H]2[C@@H](CO)O1)NCc1ccccc1,59.0*[16.7 µM],12.4,.,-0.4,.,-1.9
COc1cccc(C#Cc2c(C=O)n(C)c3ccccc23)c1,27.7,10.2,-21.3,2.2,-3.5,85.3*
COc1ccc(C#Cc2ccc3c(c2)c(=O)c2ccccc2n3C)cc1,-23.2,13.5,-6.7,1.5,-0.1,-10.9
O=C(C[C@@H]1C[C@@H]2c3cc(NC(=O)Nc4ccccc4F)ccc3O[C@@H]2[C@@H](CO)O1)NCc1ccc(Oc2ccccc2)cc1,7.8[16.7 µM],2.9,.,4.7,.,-1.0
N#C[C@@H]1[C@H](c2ccc(C#Cc3ccc(F)cc3)cc2)[C@@H](CO)N1C(=O)Nc1ccc(F)cc1,22.9[16.7 µM],-4.0,.,-2.4,.,102.9*
COCC(=O)N1C[C@H](C)[C@@H](OC)CN(C)C(=O)c2cc(NC(=O)c3cnccn3)ccc2OC[C@H]1C,.,4.7,.,10.9,.,-21.5
SMILES,Env fusion inh,INS-1E GSIS act,dFosB activator,Cneo AK release,CDK5 p35 inh,PAX8 reporter
CCCN1CCc2c(sc(NC(=O)c3ccc(S(=O)(=O)N(C)c4ccccc4)cc3)c2C(N)=O)C1,.,-4.1,42.5*,1.1,0.4,.
CCCC#Cc1cnc2c(c1)C(=O)N([C@@H](C)CO)C[C@H](C)[C@@H](CN(C)C(=O)c1ccccc1)O2,-18.6[16.7 µM],-6.8,.,-0.3,.,-12.3
Cc1ccc(S(=O)(=O)N(C)C[C@@H]2Oc3ccc(NC(=O)Cc4cn(C)c5ccccc45)cc3CC(=O)N([C@H](C)CO)C[C@@H]2C)cc1,73.7*[16.7 µM],-3.5,.,42.8,.,2.9
C[C@@H]1CN([C@H](C)CO)C(=O)Cc2cc(NC(=O)C3CCCCC3)ccc2O[C@H]1CN(C)Cc1ccc(Cl)c(Cl)c1,9.7[16.7 µM],0.8,.,-2.0,.,-5.0
CO[C@H]1CN(C)C(=O)c2cc(NS(C)(=O)=O)ccc2OC[C@@H](C)N(Cc2ccccn2)C[C@H]1C,.,9.7,.,.,.,.
COc1ccc(NC(=O)C(=O)NCC2CCCN2S(=O)(=O)c2ccc(C)cc2)cc1 (stereo not given),-1.8,-24.5,9.3,1.1,-1.1,104.2*
Cc1noc(C)c1S(=O)(=O)Nc1ccc2c(c1)C(=O)N([C@H](C)CO)C[C@H](C)[C@H](CN(C)Cc1ccc(C(=O)O)cc1)O2,.,0.5,.,-4.4,.,.
CC(C)=C1C2CCC1C(C(=O)NCc1ccccc1)C2C(=O)O (stereo not given),66.6*,.,2.4,-0.6,-0.4,.
N#Cc1cccc(-c2ccc([C@@H]3[C@@H](CO)N4CCCCN(C(=O)Nc5ccccc5)C[C@H]34)cc2)c1,.,-26.7,.,-1.3,.,-13.8
O=C(C[C@H]1CC[C@H]2[C@@H](COC[C@@H](O)CN2S(=O)(=O)c2ccccc2Cl)O1)N1CCC(Cc2ccccc2)CC1,.,-35.9,.,5.2,.,80.2*
Cc1cc(C)nc(NC2=NCC(=O)N2c2ccccc2)n1,0.1,.,-5.4,-0.7,1.7,-5.5
COc1ccccc1C(=O)Nc1ccc2c(c1)OC[C@H](C)N(C(C)=O)C[C@H](C)[C@H](OC)CN(C)C2=O,60.0*[16.7 µM],0.1,.,101.0*,.,4.3
CO[C@@H]1CC[C@H]2CCN(C)C(=O)[C@H](C)CN(C)C(=O)c3cccc(C#N)c3OC[C@@H]1O2,20.7[16.7 µM],1.0,.,3.0,.,-5.2
C[C@@H]1CN([C@@H](C)CO)C(=O)Cc2cc(NC(=O)Cc3ccccc3)ccc2O[C@H]1CN(C)Cc1ccc(Oc2ccccc2)cc1,16.4[16.7 µM],-13.7,.,35.0,.,71.7*
C/C(=N\NC(=O)c1ccc(Cl)c(Cl)c1)c1ccccn1,-158.7,8.9,1.6,-0.2,1.7,63.3*
O=C(Nc1cccc2c1C(=O)NC2=O)c1cccc(N2C(=O)CCC2=O)c1,1.8,7.6,10.4,.,-2.3,-0.1
COc1ccc2c3c([nH]c2c1)[C@@H](CO)N(C(=O)CN1CCOCC1)CC31CN(Cc2ccccc2)C1,.,14.8,.,.,.,-38.7
CCC(=O)Nc1ccc2c(c1)C(=O)N(C)C[C@H](OC)[C@@H](C)CN(C(=O)c1ccncc1)[C@H](C)CO2,-31.8[16.7 µM],5.2,.,0.6,.,-1.7
C[C@@H]1CN([C@H](C)CO)C(=O)c2cc(NS(=O)(=O)c3ccc(Cl)cc3)ccc2O[C@@H](C)CCCCO[C@@H]1CN(C)Cc1ccccc1,65.2*[16.7 µM],-24.3,.,-0.5,.,111.6*
CCc1ccccc1NC(=O)CN(C)C(=O)Cn1ncc(Cl)c(Cl)c1=O,-143.2,.,-2.2,-1.6,-1.2,67.8*

# From PubChem
